Numbering of substitutions follows the chain as printed.
Columns and labels:
Conditions in all cases: stereoisomer not certain
[1] = test system: T1, O1440
T1 sequence (whole entry): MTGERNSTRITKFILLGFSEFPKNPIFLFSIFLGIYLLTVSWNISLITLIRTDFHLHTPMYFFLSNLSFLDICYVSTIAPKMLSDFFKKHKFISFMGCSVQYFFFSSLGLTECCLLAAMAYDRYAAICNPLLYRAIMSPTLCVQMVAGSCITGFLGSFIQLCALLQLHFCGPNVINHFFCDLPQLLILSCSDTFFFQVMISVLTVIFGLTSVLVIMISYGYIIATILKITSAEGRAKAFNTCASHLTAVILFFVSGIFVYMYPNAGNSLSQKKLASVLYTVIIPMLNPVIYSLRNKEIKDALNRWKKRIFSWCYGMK
Procedure, shortened: (§1)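 Transient luciferase assays in mammalian cell lines were common, though methods varied by source. The values come from published papers and their supplementary material, with extra details from the original authors when needed. Responsive refers to a measured signal the original authors judged statistically different from baseline, and non-responsive (inactive) to the remainder.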

[2] = test system: T2, O14A2 I133V
T2 sequence (whole entry): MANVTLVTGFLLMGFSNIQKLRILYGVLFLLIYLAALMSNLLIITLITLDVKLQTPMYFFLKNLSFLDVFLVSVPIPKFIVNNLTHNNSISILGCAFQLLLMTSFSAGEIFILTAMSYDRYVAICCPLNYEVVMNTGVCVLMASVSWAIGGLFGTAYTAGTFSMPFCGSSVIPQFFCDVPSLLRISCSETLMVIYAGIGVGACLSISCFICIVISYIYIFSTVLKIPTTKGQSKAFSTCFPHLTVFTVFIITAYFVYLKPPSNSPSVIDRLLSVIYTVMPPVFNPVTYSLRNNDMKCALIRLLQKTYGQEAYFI
Procedure, shortened: as §1

[3] = test system: T3, O14CZ
T3 sequence (whole entry): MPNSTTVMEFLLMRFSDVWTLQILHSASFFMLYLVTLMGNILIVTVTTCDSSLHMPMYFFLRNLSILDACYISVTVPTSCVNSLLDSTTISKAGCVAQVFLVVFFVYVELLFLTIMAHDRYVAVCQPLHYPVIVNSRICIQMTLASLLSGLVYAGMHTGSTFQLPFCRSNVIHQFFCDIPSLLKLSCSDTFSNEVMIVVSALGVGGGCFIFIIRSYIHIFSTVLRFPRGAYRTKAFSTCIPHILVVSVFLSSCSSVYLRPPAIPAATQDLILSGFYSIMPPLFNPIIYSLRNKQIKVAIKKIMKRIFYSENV
Procedure, shortened: as §1

[4] = test system: T4, O14I1 V36A D50N Y216C
T4 sequence (whole entry): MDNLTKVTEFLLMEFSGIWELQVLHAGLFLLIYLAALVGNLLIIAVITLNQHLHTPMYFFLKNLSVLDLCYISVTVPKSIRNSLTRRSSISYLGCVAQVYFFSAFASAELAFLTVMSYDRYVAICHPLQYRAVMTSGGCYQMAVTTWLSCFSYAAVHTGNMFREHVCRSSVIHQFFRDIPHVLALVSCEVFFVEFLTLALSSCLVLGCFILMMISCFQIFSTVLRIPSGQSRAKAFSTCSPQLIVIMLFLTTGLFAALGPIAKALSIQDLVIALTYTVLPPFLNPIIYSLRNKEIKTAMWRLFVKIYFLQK
Procedure, shortened: as §1

[5] = test system: T5, O14J1 N3Y
T5 sequence (whole entry): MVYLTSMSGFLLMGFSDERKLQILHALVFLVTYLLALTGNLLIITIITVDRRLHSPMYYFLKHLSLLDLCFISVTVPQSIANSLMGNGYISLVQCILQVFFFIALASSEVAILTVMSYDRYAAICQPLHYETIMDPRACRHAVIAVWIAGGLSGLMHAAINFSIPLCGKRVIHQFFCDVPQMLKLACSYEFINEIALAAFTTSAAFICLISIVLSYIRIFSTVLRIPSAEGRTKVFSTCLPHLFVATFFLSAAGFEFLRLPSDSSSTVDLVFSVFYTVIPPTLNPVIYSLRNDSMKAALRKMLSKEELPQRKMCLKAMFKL
Procedure, shortened: as §1

[6] = test system: T6, O14K1 D119Y
T6 sequence (whole entry): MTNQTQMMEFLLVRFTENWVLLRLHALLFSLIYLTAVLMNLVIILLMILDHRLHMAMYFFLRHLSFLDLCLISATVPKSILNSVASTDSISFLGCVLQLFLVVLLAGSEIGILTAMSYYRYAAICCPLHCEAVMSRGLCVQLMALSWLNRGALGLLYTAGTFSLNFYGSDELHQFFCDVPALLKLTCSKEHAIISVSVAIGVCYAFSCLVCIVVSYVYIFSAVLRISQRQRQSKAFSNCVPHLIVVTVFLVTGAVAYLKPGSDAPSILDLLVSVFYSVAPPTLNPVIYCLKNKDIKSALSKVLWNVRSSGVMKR
Procedure, shortened: as §1

[7] = test system: T7, O2A25
T7 sequence (whole entry): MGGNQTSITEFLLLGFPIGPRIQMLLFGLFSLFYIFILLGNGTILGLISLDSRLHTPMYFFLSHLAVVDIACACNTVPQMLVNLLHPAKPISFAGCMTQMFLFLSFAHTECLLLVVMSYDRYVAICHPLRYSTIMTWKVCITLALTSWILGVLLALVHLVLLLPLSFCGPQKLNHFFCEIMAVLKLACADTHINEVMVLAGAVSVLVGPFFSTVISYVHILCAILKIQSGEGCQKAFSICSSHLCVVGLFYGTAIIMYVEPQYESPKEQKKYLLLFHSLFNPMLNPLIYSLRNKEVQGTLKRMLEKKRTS
Procedure, shortened: as §1

[8] = test system: T8, O2AE1
T8 sequence (whole entry): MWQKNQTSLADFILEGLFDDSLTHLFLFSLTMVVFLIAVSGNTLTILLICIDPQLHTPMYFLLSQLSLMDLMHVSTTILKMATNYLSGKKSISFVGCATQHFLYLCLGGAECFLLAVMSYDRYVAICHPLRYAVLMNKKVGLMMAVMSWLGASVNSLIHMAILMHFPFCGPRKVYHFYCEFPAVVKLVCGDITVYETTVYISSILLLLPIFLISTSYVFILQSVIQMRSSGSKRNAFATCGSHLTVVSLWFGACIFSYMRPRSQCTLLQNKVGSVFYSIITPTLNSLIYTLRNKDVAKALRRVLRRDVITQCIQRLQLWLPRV
Procedure, shortened: as §1

[9] = test system: T9, O2AJ1
T9 sequence (whole entry): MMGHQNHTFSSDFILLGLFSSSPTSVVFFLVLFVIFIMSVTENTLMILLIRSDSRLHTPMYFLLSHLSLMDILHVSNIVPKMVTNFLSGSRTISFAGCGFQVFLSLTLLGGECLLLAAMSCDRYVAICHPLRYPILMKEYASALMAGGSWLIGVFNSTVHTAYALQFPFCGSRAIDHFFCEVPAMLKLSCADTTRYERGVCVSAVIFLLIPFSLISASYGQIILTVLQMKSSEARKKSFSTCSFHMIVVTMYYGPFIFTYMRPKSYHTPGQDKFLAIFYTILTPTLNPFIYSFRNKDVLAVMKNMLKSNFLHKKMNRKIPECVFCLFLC
Procedure, shortened: as §1

[10] = test system: T10, O2AK2 S99N
T10 sequence (whole entry): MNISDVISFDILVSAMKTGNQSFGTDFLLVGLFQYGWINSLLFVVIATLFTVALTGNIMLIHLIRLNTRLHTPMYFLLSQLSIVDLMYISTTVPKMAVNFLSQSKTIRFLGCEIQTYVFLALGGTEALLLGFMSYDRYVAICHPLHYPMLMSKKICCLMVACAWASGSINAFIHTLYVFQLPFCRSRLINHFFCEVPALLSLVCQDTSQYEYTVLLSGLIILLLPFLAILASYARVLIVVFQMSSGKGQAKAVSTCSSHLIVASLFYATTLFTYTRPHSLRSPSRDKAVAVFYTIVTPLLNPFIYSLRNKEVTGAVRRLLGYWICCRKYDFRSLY
Procedure, shortened: as §1

[11] = test system: T11, O2T11
T11 sequence (whole entry): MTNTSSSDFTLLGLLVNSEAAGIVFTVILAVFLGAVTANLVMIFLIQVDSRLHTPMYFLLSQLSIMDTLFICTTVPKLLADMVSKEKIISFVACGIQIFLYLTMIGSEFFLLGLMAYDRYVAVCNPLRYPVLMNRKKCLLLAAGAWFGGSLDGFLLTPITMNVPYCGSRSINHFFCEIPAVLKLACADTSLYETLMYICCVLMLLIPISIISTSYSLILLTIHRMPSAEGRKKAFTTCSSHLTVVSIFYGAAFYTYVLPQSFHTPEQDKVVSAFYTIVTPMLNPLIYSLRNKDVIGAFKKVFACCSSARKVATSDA
Procedure, shortened: as §1

[12] = test system: T12, O2T27 L36V V134D
T12 sequence (whole entry): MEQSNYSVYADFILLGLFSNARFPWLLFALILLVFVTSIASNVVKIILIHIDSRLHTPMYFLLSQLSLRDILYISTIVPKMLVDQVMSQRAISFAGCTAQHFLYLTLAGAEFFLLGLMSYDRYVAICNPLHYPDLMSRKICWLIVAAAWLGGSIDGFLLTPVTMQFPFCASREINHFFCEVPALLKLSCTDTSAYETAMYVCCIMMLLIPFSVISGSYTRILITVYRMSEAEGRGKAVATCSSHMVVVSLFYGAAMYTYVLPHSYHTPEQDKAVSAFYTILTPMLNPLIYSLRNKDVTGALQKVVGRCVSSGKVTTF
Procedure, shortened: as §1

[13] = test system: T13, O2T29 Q24R
T13 sequence (whole entry): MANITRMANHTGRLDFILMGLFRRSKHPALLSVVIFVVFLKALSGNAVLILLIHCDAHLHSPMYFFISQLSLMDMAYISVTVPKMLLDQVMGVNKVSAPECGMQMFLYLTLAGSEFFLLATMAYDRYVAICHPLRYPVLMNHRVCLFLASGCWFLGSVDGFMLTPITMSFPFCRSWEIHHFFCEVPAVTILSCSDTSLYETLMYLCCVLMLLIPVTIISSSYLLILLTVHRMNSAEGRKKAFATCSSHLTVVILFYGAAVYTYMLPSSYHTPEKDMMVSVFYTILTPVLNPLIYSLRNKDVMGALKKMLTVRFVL
Procedure, shortened: as §1

[14] = test system: T14, O2T33 A169V
T14 sequence (whole entry): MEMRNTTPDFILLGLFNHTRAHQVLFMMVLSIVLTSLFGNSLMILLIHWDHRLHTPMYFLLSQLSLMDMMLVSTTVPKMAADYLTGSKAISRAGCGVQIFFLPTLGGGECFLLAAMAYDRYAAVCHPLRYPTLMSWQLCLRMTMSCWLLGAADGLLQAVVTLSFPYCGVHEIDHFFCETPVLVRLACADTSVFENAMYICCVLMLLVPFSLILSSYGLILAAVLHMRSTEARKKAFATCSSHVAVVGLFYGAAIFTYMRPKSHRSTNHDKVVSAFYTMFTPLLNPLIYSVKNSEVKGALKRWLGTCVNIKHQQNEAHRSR
Procedure, shortened: as §1

[15] = test system: T15, O2T33 G297E I309L
T15 sequence (whole entry): T14 sequence (whole entry) with V169A, G297E, I309L
Procedure, shortened: as §1

[16] = test system: T16, O2T34 Q6P R267P
T16 sequence (whole entry): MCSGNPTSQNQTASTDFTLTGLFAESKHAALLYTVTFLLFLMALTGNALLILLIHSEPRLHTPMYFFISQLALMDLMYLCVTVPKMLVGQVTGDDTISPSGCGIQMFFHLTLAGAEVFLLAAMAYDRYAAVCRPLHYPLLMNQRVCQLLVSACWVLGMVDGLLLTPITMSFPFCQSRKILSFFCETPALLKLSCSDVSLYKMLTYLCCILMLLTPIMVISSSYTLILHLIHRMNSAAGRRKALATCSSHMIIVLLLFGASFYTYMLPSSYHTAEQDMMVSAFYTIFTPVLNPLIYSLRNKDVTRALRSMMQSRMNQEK
Procedure, shortened: as §1

[17] = test system: T17, O2T34 R267P
T17 sequence (whole entry): T16 sequence (whole entry) with P6Q
Procedure, shortened: as §1

[18] = test system: T18, O4A47
T18 sequence (whole entry): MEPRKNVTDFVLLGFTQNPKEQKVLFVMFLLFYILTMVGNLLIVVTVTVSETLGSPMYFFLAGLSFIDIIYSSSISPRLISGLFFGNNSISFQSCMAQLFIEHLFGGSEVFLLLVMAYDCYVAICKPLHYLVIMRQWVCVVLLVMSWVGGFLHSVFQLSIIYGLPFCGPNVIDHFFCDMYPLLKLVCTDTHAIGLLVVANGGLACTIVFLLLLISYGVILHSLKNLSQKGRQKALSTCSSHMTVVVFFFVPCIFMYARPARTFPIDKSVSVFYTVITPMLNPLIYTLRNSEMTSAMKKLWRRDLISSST
Procedure, shortened: as §1

[19] = test system: O4C46 S240F C252Y K288R
Procedure, shortened: as §1

[20] = test system: T19, O4F15 A272T
T19 sequence (whole entry): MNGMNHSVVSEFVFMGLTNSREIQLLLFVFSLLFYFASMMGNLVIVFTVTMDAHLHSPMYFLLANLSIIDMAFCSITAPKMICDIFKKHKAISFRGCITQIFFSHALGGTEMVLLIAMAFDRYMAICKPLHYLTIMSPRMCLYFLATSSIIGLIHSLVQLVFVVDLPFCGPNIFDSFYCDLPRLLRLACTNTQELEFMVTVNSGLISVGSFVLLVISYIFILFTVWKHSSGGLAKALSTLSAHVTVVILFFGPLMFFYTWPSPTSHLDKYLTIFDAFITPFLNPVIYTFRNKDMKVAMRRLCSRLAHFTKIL
Procedure, shortened: as §1
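Also: active if original authors judged signal statistically different from baseline.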

OC1CCCCCCCCCCCCCC1
odorant receptor agonist call [1]: active

CCCCCCCCCCCCCC(C)=O
odorant receptor agonist call [1]: active

CCC1OC(=O)C(O)=C1C (stereo unspecified)
odorant receptor agonist call [2]: inactive | odorant receptor agonist call [3]: inactive | odorant receptor agonist call [4]: inactive | odorant receptor agonist call [5]: inactive | odorant receptor agonist call [6]: inactive | odorant receptor agonist call [7]: inactive | odorant receptor agonist call [8]: inactive | odorant receptor agonist call [9]: inactive | odorant receptor agonist call [10]: inactive | odorant receptor agonist call [11]: inactive | odorant receptor agonist call [12]: inactive | odorant receptor agonist call [13]: inactive | odorant receptor agonist call [14]: inactive | odorant receptor agonist call [15]: inactive | odorant receptor agonist call [16]: inactive | odorant receptor agonist call [17]: inactive | odorant receptor agonist call [18]: inactive | odorant receptor agonist call [19]: inactive | odorant receptor agonist call [20]: inactive

Reference: the M2OR odorant receptor database
